Assay results: ChEMBL document CHEMBL4428071 (J Med Chem, 2016)
≈ marks a conversion by molar mass, not a printed value. Calls of active or inactive are those of the source. No cut-off for these calls is given here.

What was measured:
[1] = molecular target: Receptor-type tyrosine-protein kinase FLT3 (Homo sapiens) (UniProt P36888); experiment: Inhibition of TEL-fused partial length human FLT3 expressed in mouse BA/F3 cells after 72 hrs by cell titer-glo assay; format: cell-based
How it was run: (§1)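 Cells seeded at 3000 per well and exposed to serial compound dilutions for 72 h. Viability read by CellTiter-Glo luminescence and normalised to DMSO controls; mean of three independent measurements. BaF3 lines kept IL-3-free in RPMI 1640/10% FBS after retroviral transduction and puromycin selection. GIST lines grown in DMEM/10% FBS.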

[2] = molecular target: Macrophage colony-stimulating factor 1 receptor (Homo sapiens) (UniProt P07333); experiment: Inhibition of TEL-fused partial length human CSF1R expressed in mouse BA/F3 cells after 72 hrs by cell titer-glo assay; format: cell-based; how it was run: as §1
Homo sapiens [3] = organism: Homo sapiens; experiment: Inhibition of TEL-fused cKIT L567P mutant (unknown origin) expressed in mouse BA/F3 cells assessed as cell growth inhibition after 72 hrs by cell titer-glo assay; format: cell-based; how it was run: as §1
[4] = tested on: Mast/stem cell growth factor receptor Kit (Homo sapiens), P10721 [T670I]; experiment: Inhibition of TEL-fused cKIT T670I mutant (unknown origin) expressed in mouse BA/F3 cells assessed as cell growth inhibition after 72 hrs by cell titer-glo assay; format: cell-based; how it was run: as §1
[5] = Cytotoxicity mouse BA/F3 cells assessed as cell growth inhibition after 72 hrs by cell titer-glo assay; format: cell-based, BaF3; how it was run: as §1
[6] = tested on: Mast/stem cell growth factor receptor Kit (Homo sapiens), P10721 [T670I]; experiment: Ratio of Imatinib IC50 to compound IC50 for cKIT T670I mutant in human in GIST-5R cells; format: cell-based
[7] = molecular target: T1, Mast/stem cell growth factor receptor Kit (Homo sapiens, UniProt P10721, T670I); experiment: Inhibition of His-tagged cKIT T670I mutant (544 to 935 residues) (unknown origin) expressed in Sf9 cells using Poly(4:1 Glu, Tyr) peptide as substrate after 1 hr by ADP-glo kinase assay
[8] = molecular target: Epithelial discoidin domain-containing receptor 1 (Homo sapiens) (UniProt Q08345); experiment: Inhibition of partial length human DDR1 expressed in bacterial expression system assessed as activity remaining at 1 uM by kinome scan assay
[9] = molecular target: Receptor-type tyrosine-protein kinase FLT3 (Homo sapiens) (UniProt P36888); experiment: Inhibition of partial length human FLT3 expressed in bacterial expression system assessed as activity remaining at 1 uM by kinome scan assay
[10] = molecular target: Vascular endothelial growth factor receptor 3 (Homo sapiens) (UniProt P35916); experiment: Inhibition of TEL-fused partial length human FLT4 expressed in mouse BA/F3 cells after 72 hrs by cell titer-glo assay; format: cell-based; how it was run: as §1
[11] = molecular target: Proto-oncogene tyrosine-protein kinase receptor Ret (Homo sapiens) (UniProt P07949); experiment: Inhibition of TEL-fused partial length human RET expressed in mouse BA/F3 cells after 72 hrs by cell titer-glo assay; format: cell-based; how it was run: as §1
[12] = molecular target: T1, Mast/stem cell growth factor receptor Kit; experiment: Inhibition of cKIT T670I mutant autophosphorylation at Y719 in human GIST-5R cells at 0.1 to 3 uM after 1 hr by Western blot analysis; format: cell-based
How it was run: (§2)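 GIST-T1 or GIST-5R cells in DMEM with 10% FBS were treated with serially diluted compound for 1 h. Cells were then lysed and analysed by western blotting.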

[13] = molecular target: T1, Mast/stem cell growth factor receptor Kit; experiment: Inhibition of cKIT T670I mutant autophosphorylation at Y823 in human GIST-5R cells at 0.1 to 3 uM after 1 hr by Western blot analysis; format: cell-based; how it was run: as §2
GISTT1 [14] = experiment: Induction of apoptosis in human GISTT1 cells assessed as increase in cleaved PARP levels after 24 hrs by Western blot analysis; format: functional, cell-based
How it was run: (§3)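 GIST-T1 or GIST-5R cells in DMEM with 10% FBS were exposed to serially diluted compound for 24 h. Apoptosis was assessed by western blot with PARP and GAPDH antibodies.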

GISTT1 [15] = experiment: Induction of apoptosis in human GISTT1 cells assessed as increase in cleaved PARP levels after at 30 nM 24 hrs by Western blot analysis; format: functional, cell-based; how it was run: as §3
Homo sapiens [16] = organism: Homo sapiens; experiment: Induction of apoptosis in human GIST5R cells assessed as increase in cleaved PARP levels after 24 hrs by Western blot analysis; format: functional, cell-based; how it was run: as §3
[17] = MRT (0 to infinity) in Sprague-Dawley rat at 1 mg/kg, iv measured up to 8 hrs post dosing; format: ADME, organism-based; conditions: in vivo
How it was run: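 Male Sprague-Dawley rats, 8 weeks old, fasted overnight, dosed at 1 mg/kg iv from a 1 mg/mL stock in 5% DMSO/40% PEG400/55% saline. About 0.2 mL jugular blood taken into heparin at 1 min to 8 h. Plasma held at -80 °C until analysis. n = 3, mean reported.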

[18] = Solubility of the compound in pure water; format: physicochemical
How it was run: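 Solubility measured in PBS pH 7.4 and in pure water, reported as µg/mL.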

[19] = Toxicity in nu/nu mouse xenografted with TEL-fused cKIT T670I mutant expressed in mouse BA/F3 cells assessed as body weight reduction at 25 to 100 mg/kg/day, ip after 10 days; format: organism-based; conditions: in vivo, 240 h
How it was run: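 Female nu/nu mice, 5 weeks old on purchase, injected subcutaneously in the right flank with 1×10^6 BaF3-TEL-cKIT-T670I cells in PBS/Matrigel 1:1. At 200–400 mm³ tumours, mice were randomized to 7 per group. They then got 25, 50 or 100 mg/kg/day ip or vehicle (0.5% methylcellulose/0.4% Tween80 in water) for 10 days. Body weight was recorded daily relative to initial weight.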

BaF3 [20] = experiment: Antitumor activity against TEL-fused cKIT T670I mutant expressing mouse BA/F3 cells allografted in nu/nu mouse assessed as tumor growth inhibition at 50 mg/kg/day, ip administered daily for 10 days; format: functional; conditions: 240 h, read-out: TGI
How it was run: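 Female nu/nu mice, 5 weeks old at purchase, given 1 million BaF3-TEL-cKIT-T670I cells in PBS/Matrigel 1:1 subcutaneously on the right flank. At tumour volume 200–400 mm3, randomised into groups of 7 and dosed IP daily for 10 days (25, 50, 100 mg/kg/d or vehicle: 0.5% methylcellulose/0.4% Tween80 in water). Tumour volume (W2×L/2) and body weight recorded daily.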

BaF3 [21] = experiment: Induction of apoptosis in mouse BA/F3 cells harboring TEL-fused cKIT T670I mutant allografted in nu/nu mouse at 25 to 100 mg/kg, ip administered daily for 10 days by TUNEL staining based microscopic analysis; format: functional, organism-based
How it was run: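 Tumour sections from the daily-IP, 10-day BaF3-TEL-cKIT-T670I xenograft study were deparaffinised and digested with proteinase K for 15 min at RT. Peroxidase blocked in 3% H2O2/methanol. TdT reaction 1 h at 37 °C, converter-POD 30 min at 37 °C, DAB ~8 min, haematoxylin counterstain.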

[22] = molecular target: Mast/stem cell growth factor receptor Kit (Homo sapiens, UniProt P10721); experiment: Ratio of sunitinib IC50 to compound IC50 for TEL-fused cKIT (unknown origin) expressed in mouse BA/F3 cells; format: cell-based
[23] = tested on: Mast/stem cell growth factor receptor Kit (Homo sapiens), P10721 [T670I]; experiment: Inhibition of partial length human cKIT T670I mutant expressed in bacterial expression system assessed as activity remaining at 1 uM by kinome scan assay

T1 sequence (P10721 26-976 T670I limits assumed): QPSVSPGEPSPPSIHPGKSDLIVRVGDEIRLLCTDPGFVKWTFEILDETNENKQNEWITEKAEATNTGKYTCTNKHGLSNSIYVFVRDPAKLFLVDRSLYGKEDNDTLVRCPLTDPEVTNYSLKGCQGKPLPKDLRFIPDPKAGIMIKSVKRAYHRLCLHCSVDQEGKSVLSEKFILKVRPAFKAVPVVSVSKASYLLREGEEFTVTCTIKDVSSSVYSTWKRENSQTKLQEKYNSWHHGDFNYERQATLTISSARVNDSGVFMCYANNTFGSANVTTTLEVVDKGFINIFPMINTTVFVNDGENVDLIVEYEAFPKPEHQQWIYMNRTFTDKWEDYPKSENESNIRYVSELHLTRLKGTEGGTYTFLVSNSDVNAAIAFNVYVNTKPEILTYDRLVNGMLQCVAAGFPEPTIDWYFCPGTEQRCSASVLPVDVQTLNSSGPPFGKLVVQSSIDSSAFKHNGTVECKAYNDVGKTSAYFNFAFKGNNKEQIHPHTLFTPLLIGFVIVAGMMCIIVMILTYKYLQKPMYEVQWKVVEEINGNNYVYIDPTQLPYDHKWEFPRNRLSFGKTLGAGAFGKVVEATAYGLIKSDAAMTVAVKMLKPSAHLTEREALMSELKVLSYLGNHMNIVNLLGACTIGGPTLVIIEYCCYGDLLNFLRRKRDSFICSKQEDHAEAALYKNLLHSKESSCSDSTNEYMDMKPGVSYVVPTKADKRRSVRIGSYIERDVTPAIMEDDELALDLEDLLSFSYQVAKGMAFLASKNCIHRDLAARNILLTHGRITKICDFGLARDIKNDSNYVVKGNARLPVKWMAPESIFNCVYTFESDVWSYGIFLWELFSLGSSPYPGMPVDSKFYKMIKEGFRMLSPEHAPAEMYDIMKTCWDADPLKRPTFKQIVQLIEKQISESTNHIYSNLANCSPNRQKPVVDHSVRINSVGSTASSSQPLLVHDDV
Mast/stem cell growth factor receptor Kit (Homo sapiens), P10721 [T670I], sequence (P10721 whole entry T670I, the tested form may be a part): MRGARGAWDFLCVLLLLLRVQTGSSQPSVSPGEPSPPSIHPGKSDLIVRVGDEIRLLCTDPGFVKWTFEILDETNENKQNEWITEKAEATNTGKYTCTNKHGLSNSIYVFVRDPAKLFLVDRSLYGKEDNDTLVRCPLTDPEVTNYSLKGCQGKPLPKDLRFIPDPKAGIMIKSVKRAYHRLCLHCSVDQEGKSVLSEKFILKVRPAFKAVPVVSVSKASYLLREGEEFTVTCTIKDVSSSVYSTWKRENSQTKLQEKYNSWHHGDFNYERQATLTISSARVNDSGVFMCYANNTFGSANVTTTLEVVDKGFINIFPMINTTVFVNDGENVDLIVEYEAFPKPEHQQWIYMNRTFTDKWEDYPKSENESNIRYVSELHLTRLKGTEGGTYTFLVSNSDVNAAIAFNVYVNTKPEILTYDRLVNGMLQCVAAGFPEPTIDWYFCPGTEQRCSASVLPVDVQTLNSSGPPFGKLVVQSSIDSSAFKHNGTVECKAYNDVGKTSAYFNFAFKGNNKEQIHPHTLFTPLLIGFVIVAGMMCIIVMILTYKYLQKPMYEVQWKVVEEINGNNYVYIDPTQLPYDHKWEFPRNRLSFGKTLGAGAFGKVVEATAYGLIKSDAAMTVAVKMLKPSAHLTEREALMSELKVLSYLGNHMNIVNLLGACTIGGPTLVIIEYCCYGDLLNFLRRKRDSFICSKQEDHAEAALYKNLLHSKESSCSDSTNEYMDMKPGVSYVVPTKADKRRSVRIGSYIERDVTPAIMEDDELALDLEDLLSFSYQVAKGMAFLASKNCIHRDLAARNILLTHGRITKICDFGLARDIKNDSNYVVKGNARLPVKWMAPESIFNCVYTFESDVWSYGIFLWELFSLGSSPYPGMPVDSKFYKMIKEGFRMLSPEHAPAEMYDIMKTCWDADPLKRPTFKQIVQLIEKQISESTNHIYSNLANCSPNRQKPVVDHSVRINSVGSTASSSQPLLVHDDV
Receptor-type tyrosine-protein kinase FLT3 (Homo sapiens), sequence (P36888 whole entry, the tested form may be a part): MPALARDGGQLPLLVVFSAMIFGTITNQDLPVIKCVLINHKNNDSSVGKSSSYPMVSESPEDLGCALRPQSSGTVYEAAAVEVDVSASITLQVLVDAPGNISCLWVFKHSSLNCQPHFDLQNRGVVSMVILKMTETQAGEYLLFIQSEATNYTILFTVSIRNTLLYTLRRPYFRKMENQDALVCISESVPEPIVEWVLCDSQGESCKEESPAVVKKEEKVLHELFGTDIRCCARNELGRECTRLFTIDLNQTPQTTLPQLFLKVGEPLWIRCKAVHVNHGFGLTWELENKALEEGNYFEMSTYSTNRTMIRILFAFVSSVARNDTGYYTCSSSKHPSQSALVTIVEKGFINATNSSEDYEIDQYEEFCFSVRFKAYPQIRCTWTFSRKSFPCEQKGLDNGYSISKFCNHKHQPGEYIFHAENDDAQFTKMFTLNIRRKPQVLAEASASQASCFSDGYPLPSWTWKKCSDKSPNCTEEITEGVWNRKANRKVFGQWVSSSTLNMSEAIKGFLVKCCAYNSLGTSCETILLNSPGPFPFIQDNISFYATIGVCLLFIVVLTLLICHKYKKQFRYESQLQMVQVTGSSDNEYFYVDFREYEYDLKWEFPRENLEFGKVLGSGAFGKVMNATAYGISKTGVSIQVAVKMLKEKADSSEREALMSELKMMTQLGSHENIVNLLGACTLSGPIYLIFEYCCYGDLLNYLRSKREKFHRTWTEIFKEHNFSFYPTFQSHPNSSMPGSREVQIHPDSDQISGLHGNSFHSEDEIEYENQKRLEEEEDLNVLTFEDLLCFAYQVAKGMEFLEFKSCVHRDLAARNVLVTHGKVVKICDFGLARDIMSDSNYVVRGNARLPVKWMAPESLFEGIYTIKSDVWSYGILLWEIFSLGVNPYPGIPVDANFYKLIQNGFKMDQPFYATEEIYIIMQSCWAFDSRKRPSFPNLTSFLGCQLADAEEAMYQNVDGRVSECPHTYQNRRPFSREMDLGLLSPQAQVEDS
Epithelial discoidin domain-containing receptor 1 (Homo sapiens), sequence (Q08345 whole entry, the tested form may be a part): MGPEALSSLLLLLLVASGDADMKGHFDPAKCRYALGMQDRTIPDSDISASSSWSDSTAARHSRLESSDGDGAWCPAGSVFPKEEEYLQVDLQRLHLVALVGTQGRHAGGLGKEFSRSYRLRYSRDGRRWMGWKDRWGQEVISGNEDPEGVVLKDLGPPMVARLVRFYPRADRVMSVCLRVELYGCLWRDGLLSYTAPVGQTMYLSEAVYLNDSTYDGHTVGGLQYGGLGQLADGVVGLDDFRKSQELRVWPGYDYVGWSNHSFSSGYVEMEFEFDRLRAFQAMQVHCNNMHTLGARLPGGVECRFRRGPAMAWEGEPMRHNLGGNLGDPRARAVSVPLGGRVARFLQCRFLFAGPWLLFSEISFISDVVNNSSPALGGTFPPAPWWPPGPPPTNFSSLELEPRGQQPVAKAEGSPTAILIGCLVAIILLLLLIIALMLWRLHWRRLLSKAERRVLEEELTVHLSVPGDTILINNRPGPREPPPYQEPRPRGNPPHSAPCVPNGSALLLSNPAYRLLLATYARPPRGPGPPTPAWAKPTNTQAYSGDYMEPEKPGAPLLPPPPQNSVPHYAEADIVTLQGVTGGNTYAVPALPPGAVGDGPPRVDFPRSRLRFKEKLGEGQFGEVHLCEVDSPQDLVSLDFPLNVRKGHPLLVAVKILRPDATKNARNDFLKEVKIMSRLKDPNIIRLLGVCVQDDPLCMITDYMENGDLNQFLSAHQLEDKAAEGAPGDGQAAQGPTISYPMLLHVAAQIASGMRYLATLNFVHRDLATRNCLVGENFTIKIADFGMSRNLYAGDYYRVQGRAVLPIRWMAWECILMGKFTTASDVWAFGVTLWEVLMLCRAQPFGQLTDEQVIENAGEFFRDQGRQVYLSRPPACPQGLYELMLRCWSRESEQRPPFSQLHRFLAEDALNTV
Macrophage colony-stimulating factor 1 receptor (Homo sapiens), sequence (P07333 whole entry, the tested form may be a part): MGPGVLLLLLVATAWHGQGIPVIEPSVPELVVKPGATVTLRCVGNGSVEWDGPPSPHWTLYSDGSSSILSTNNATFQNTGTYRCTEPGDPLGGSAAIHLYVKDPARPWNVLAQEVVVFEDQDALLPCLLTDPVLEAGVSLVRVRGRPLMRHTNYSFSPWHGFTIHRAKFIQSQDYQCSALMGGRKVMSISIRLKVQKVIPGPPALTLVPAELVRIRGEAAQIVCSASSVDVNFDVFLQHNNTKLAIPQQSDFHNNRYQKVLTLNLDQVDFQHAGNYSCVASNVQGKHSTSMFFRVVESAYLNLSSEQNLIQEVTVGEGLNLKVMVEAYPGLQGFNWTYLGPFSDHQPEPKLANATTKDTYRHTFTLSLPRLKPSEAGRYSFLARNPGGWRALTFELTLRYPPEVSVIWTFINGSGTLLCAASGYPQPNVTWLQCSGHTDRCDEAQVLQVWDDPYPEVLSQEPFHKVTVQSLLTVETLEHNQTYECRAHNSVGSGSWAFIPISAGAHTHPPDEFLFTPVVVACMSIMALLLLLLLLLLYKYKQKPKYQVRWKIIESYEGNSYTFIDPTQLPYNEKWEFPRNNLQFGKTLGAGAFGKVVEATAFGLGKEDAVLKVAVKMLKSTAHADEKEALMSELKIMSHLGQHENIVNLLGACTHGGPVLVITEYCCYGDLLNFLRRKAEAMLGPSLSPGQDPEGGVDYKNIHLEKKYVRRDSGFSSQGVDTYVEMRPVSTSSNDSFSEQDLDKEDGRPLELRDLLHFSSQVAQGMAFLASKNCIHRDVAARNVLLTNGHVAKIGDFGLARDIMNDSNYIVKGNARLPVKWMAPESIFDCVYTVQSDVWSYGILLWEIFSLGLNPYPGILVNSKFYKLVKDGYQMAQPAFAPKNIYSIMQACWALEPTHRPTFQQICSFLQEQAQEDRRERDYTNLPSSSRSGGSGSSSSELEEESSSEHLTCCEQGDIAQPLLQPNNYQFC
Mast/stem cell growth factor receptor Kit (Homo sapiens, UniProt P10721), sequence (P10721 whole entry, the tested form may be a part): as the sequence (P10721 whole entry T670I, the tested form may be a part) above, with I670T counted along it

CCC(=O)NCC1CCN(c2ccc(NC(=O)Nc3cccc(Oc4ccnc5cc(OC)c(OC)cc45)c3)cc2C(F)(F)F)CC1
GI50 [1]: 99 nM | GI50 [2]: 110 nM | GI50 (Homo sapiens [3]): 23 nM | GI50 [4]: 63 nM | GI50 at 72 h [5]: > 10000 nM | Ratio IC50 [6]: 300 | IC50 [7]: 99 nM | Activity [8]: < 1% | Activity [9]: 0.85% | GI50 [10]: 240 nM | GI50 [11]: 120 nM | EC50 [12]: < 100 nM | EC50 [13]: < 100 nM | Activity (GISTT1 [14]): Dose-dependent effect | Activity (GISTT1 [15]): Active | Activity (Homo sapiens [16]): Dose-dependent effect | MRT inf [17]: 46.8 min | solubility [18]: 78 µM (≈ 50.8 µg/mL) | Activity [19]: Non-Toxic | inhibition in vivo at 50 mg/kg/day (BaF3 [20]): 37.1% | Activity (BaF3 [21]): Active | Ratio IC50 [22]: 2 | Activity [23]: < 1%
